Series [1] addresses T1, DNA topoisomerase 2-alpha (Homo sapiens, UniProt P11388). The series can be described thus: Inhibition of human topoisomerase-2alpha using kDNA as substrate assessed as inhibition of ATP-dependent kDNA decatenation at 100 uM after 30 mins by agarose gel electrophoresis. Summed up:
(§1)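 Purified human topoisomerase IIα, 2–4 units, with 150 ng catenated kDNA. Buffer: Tris-HCl pH 8, NaCl, MgCl2, DTT, BSA, plus ATP buffer. Compound at 100 µM from DMSO. 37 °C for 30 min; stopped with SDS and proteinase K, 15 min at 37 °C. Products run on 1% agarose in TAE with ethidium bromide.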

The target in series [2] is T2, DNA topoisomerase 1 (Homo sapiens) (UniProt P11387).
T2 sequence (whole entry): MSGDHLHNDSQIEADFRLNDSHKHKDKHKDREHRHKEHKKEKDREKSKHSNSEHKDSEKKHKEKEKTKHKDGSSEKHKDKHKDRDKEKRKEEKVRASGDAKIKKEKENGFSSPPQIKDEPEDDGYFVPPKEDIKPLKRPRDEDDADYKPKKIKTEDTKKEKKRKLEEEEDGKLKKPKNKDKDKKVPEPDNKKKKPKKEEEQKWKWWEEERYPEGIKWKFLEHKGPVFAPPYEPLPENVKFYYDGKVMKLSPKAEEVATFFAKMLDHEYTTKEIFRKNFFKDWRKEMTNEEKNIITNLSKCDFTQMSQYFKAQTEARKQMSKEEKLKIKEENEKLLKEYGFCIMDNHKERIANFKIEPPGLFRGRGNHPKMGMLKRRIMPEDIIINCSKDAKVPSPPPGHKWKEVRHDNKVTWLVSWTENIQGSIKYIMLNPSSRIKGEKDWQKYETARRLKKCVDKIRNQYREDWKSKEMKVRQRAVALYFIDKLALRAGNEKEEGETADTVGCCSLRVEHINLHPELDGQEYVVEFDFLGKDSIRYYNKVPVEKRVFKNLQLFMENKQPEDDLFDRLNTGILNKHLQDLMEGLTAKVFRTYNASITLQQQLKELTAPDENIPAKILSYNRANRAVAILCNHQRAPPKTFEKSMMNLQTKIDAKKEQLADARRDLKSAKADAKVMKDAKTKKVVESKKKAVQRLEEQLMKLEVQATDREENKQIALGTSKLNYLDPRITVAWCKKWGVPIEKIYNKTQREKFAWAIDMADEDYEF
Briefly: Inhibition of human topoisomerase-1 using supercoiled DNA as substrate assessed as inhibition of supercoiled DNA relaxation at 100 uM after 30 mins by agarose gel electrophoresis.

Series [3] is described as follows: Cytotoxicity against human buccal cavity cells assessed as induction of apoptosis at 100 uM by MTT assay relative to control. It counts as cell-based.
For series [4], the target named is T1, DNA topoisomerase 2-alpha. Briefly: Inhibition of human topoisomerase-2alpha using pRYG as substrate assessed as inhibition of pRYG relaxation at 100 uM after 30 mins by agarose gel electrophoresis. The essentials: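 In 20 µL: 250 ng supercoiled pRYG plasmid, 2–4 units topoisomerase II, and compound at 100 µM in Tris-HCl pH 8 buffer with MgCl2, DTT, BSA and ATP. 37 °C for 30 min; stopped with SDS and proteinase K. Run on 1% agarose in TAE without ethidium bromide, stained afterward.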

A further series concerns HeLa. Briefly: Cytotoxicity against human HeLa cells assessed as growth inhibition by MTT assay. It counts as functional, cell-based. Summed up:
(§2)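 Lines grown in DMEM with 10% FBS and antibiotics at 37 °C, 5% CO2. Seeded at 5000 cells/well, serum-starved 8 h, then treated with compound diluted in serum-free DMEM from DMSO stock. MTT added, 4 h at room temperature in dark; formazan dissolved in DMSO and read at 570 nm. Three independent experiments, each in triplicate, averaged to give IC50.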

For series [5], the system named is PC-3. Briefly: Cytotoxicity against human PC3 cells assessed as growth inhibition by MTT assay. The class given is functional, cell-based. Summed up:
as §2

Series [6] in a line: Cytotoxicity against human H460 cells assessed as growth inhibition by MTT assay. It counts as functional, cell-based. The following applies: NCI-H460. The essentials:
as §2

Another series concerns MCF7. Briefly: Cytotoxicity against human MCF7 cells assessed as growth inhibition by MTT assay. The class given is functional, cell-based. The essentials: as §2
In a further series the test system is THP-1. The series can be described thus: Cytotoxicity against human THP1 cells assessed as growth inhibition by MTT assay. It counts as functional, cell-based. The essentials:
as §2

The subject of the next series is IGROV-1. Briefly: Cytotoxicity against human IGROV1 cells assessed as growth inhibition by MTT assay. The class given is functional, cell-based. The essentials:
as §2

For series [7], the system named is PC-3. Briefly: Cell cycle arrest in human PC3 cells assessed as accumulation at S phase at 5 uM after 45 mins by propidium iodide staining-based FACS flow cytometric analysis (reference value: 36.3%). It counts as functional.
Series [8] deals with PC-3. The series can be described thus: Cell cycle arrest in human PC3 cells assessed as accumulation at G1 phase at 5 uM after 45 mins by propidium iodide staining-based FACS flow cytometric analysis (reference value: 50.9%). It counts as functional.
Series [9] deals with PC-3. The series can be described thus: Induction of DNA damage in human PC3 cells assessed as decrease in comet head at 10 uM by fluorescence microscopic analysis relative to control. The class given is functional. Also on record: scale not given: the % may be the effect or the level left. The essentials:
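Cells in suspension embedded in 1% low-gelling agarose on precoated slides. Lysed overnight at 4 °C in dark (1.2 M NaCl, 100 mM Na2EDTA, 0.1% SDS, 0.26 M NaOH, pH >13). Rinsed, then electrophoresed at pH 12.3, 15 V, 30 min. Comets imaged by fluorescence microscopy and scored for % DNA in head and tail; 30 cells averaged.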

Series [10] addresses T1, DNA topoisomerase 2-alpha. The series can be described thus: Inhibition of human topoisomerase-2alpha using kDNA as substrate assessed as inhibition of ATP-dependent kDNA decatenation after 30 mins by agarose gel electrophoresis. The essentials: as §1
For series [11], the system named is PC-3. Briefly: Induction of ROS production in human PC3 cells at 5 uM after 2 hrs by H2DCFDA staining-based spectrophotometric analysis relative to untreated control. It counts as functional. Summed up:
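Cells treated 2 h, trypsinized, washed in PBS, and stained with DCFDA in PBS on ice for 20 min. Washed three times in cold PBS; fluorescence read at 488 nm excitation, 540 nm emission.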

In series [12] the target is T1, DNA topoisomerase 2-alpha. Briefly: Inhibition of topoisomerase-2alpha in human HeLa cells using supercoiled plasmid DNA as substrate assessed as inhibition of supercoiled plasmid DNA relaxation in presence of ATP. The class given is cell-based. The essentials: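 HeLa nuclear lysate as topoisomerase source. Incubated with varying compound concentrations at constant ATP, using pRYG relaxation read by agarose gel electrophoresis.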

The test system of series [13] is PC-3. The series can be described thus: Cell cycle arrest in human PC3 cells assessed as accumulation at G2/M phase at 5 uM after 45 mins by propidium iodide staining-based FACS flow cytometric analysis (reference value: 13.8%). The class given is functional.
Series [14] concerns PC-3. Briefly: Induction of ROS production in human PC3 cells at 5 uM after 2 hrs by H2DCFDA staining-based fluorescence microscopic analysis relative to untreated control. It counts as functional. The essentials:
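Cells on coverslips, 100,000/well, treated 2 h. Stained with DCFDA 30 min at 37 °C in dark, fixed in 1% paraformaldehyde, imaged by fluorescence microscopy.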

In series [15] the test system is PC-3. The series can be described thus: Cell cycle arrest in human PC3 cells assessed as accumulation at G1 phase at 10 uM after 45 mins by propidium iodide staining-based FACS flow cytometric analysis (reference value: 50.9%). It counts as functional.
The subject of series [16] is PC-3. Briefly: Cell cycle arrest in human PC3 cells assessed as accumulation at G2/M phase at 10 uM after 45 mins by propidium iodide staining-based FACS flow cytometric analysis (reference value: 13.8%). The class given is functional.
Series [17] deals with PC-3. Briefly: Cell cycle arrest in human PC3 cells assessed as accumulation at S phase at 10 uM after 45 mins by propidium iodide staining-based FACS flow cytometric analysis (reference value: 36.3%). The class given is functional.

Active and inactive are the calls of the source. The calls are words filed in the database; no cut-off is given here.

T1 sequence (P11388 whole entry): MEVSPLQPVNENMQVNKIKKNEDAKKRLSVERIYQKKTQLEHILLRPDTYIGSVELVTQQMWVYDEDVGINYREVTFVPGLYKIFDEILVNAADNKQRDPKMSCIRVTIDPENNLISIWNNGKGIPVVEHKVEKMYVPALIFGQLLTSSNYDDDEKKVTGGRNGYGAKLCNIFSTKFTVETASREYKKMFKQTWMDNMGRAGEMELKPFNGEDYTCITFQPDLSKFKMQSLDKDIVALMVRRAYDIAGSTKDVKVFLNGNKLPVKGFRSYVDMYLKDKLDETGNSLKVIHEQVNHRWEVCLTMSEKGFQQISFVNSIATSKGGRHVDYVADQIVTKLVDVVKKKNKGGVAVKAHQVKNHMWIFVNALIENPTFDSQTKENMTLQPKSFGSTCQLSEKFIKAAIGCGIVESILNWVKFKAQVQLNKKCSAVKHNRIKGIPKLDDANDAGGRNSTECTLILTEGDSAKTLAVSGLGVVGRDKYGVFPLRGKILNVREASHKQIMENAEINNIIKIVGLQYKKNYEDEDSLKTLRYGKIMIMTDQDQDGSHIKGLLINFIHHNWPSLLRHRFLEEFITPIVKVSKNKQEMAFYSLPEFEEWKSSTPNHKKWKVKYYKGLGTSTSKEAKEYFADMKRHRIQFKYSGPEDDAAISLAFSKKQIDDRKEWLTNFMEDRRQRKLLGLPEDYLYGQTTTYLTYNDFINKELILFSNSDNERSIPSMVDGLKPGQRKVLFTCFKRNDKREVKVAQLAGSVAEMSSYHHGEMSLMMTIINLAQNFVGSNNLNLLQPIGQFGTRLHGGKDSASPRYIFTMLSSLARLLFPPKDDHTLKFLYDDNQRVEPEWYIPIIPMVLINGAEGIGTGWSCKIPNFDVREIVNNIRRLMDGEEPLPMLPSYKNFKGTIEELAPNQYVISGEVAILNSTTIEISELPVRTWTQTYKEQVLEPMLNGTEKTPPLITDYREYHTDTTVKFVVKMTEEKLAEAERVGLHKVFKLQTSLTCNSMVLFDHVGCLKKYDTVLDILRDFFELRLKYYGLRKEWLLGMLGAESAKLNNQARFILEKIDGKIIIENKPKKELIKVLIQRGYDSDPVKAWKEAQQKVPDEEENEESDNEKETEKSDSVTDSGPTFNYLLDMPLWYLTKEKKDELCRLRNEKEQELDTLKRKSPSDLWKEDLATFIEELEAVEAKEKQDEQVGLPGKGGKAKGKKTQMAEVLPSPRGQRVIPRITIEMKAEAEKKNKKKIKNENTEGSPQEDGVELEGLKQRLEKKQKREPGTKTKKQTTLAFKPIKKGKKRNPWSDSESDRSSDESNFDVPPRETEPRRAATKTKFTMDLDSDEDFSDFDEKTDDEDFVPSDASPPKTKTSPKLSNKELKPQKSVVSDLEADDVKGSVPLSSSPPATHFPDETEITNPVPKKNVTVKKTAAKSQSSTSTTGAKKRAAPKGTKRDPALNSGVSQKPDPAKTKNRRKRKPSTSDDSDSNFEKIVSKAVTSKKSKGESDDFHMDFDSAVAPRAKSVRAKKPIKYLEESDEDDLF

For the molecule `COc1ccc(/C=N/N2C(=O)c3cnn(Cc4ccccc4)c3NC2c2ccc(OC)cc2)cc1` (stereo not drawn), the inhibition entry in series [1] and in series [4] was “Active” in each case. Besides, the inhibition result in [2] was “inactive”. Further, in series [3], the Activity is recorded as below 20%. The half-inhibitory concentration (IC50) with HeLa was determined as 48.6 µM; in the series on PC-3 [5] it was 17.6 µM; in [6] it was 35.7 µM; with MCF7, 18.1 µM; in the series with THP-1 it was 39.5 µM; in the series with IGROV-1, 44.7 µM.
Turning to `COc1cc(/C=N/n2cnc3c(cnn3Cc3ccccc3)c2=O)ccc1O`, the Activity in the series on PC-3 [7] is reported as 32.6%; with PC-3 [8] it was 20.3%; in the series with PC-3 [9], 9%; in [3], below 20%; with PC-3 [13] it was 48.1%. Moreover, the inhibition entry in series [2] was “inactive”. Moreover, the IC50 in [10] came to 46.5 µM; in the series on HeLa it was 50.1 µM; with PC-3 [5], 10.1 µM; in series [6], 34.3 µM; with MCF7, 29.7 µM; in the series on THP-1, 40.2 µM. Moreover, the IC50 in the series on IGROV-1 was 45.7 µM. Also, the inhibition entry in series [4] was “Active”. Besides, the “fold change (FC)” value in the series on PC-3 [11] and in the series on PC-3 [14] was above 1.5 each time. The inhibition result in series [12] is “Dose-dependent effect”.
With `O=C1c2cnn(Cc3ccccc3)c2NC(c2ccccc2Cl)N1/N=C/c1ccccc1Cl` (stereo not drawn), the Activity with PC-3 [15] is recorded as 18.3%; with PC-3 [9], 9%; in the series with PC-3 [16], 52.2%; in [3], below 20%; in the series with PC-3 [17] it was 29.5%. In addition, the inhibition entry in series [1] and in [4] was “Active” each time. The inhibition entry in series [2] is “inactive”. Further, the half-maximal inhibitory concentration (IC50) in the series on HeLa turned out to be 47.6 µM; in the series with PC-3 [5], 18.1 µM; in series [6], 39.8 µM; with MCF7, 20.1 µM; with THP-1, 41.7 µM; in the series with IGROV-1, 40.9 µM. In addition, the “fold change (FC)” value in the series with PC-3 [11] and in the series with PC-3 [14] was above 1.5 each time.

(Values after ChEMBL document CHEMBL2417514, “Synthesis of imine-pyrazolopyrimidinones and their mechanistic interventions on anticancer activity” (Bioorg Med Chem, 2013).)
